# Screens from PubChem BioAssay.
# aDG glyco up: increases alpha dystroglycan glycosylation. hit rate 0.22% among 360,000. activation, % at 10 µM. Pro5-aDG cells, alpha-DG glycosylation AlphaScreen (IIH6); 0% Pro5, 100% B10-LARGE cell signal. AID 624168;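 active = activation of at least 8% versus controls, or a plate z-score of at least 8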;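 note: Pro5 are CHO cells carrying HIG-tagged alpha-DG that lacks glycosylation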
# Tn7 DDE FP: inhibitors of Tn7 peptide binding to human fibrin DD(E); FP displacement of FITC-Tn7 peptide from fibrin DD(E); 0% = median of compound wells per plate; inhibition, % at 8.3 µM; hit rate 0.13% among 370,000;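 active = inhibition above the mean of compounds falling within the control limits plus 3 SD of them, cut at about 14% in these data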;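 note: 0% = plate median of compound wells and 100% = 10 µM Aha-Tn7 peptide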
#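 Test system: human clot-derived fibrin DD(E) complex / Quantity: 2 µM final DD(E) protein / Incubation: 10 min plus 3 h, room temperature / Measured by: fluorescence polarization / Benchmarks: high control of 10 µM Aha-Tn7 peptide / Replicates: singlicate testing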
# DDE Tn6 FP inh: disrupts Tn6 cyclic peptide binding to fibrin D-Dimer-E complex. P02675. Fibrin DD(E) TRITC-Tn6 fluorescence polarization displacement. inhibition, % at 8.3 µM. hit rate 0.21% among 370,000;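 active = inhibition above a per-campaign cutoff: mean of compounds within control limits plus 3 SD, cut at about 15% in these data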;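 note: 0% = median of all compound wells on the plate and 100% = blocking peptide control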
# CendR NRP1 mod: alters CendR peptide binding to human NRP-1; hit rate 0.85% among 360,000; O14786; inhibition, % at 25 µM; FAM-RPARPAR peptide binding to NRP-1, fluorescence polarization; AID 602438;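 active = inhibition or corrected inhibition above about 18%, plus a signal ratio from 0.5 to 1.5, limit read from the data, passing the limit was not always enough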
# The depositor's hits bear a star; nt = no result shown. Only some compounds are listed: those with a hit (about 1.3% of all), similar ones and a draw of the others.
SMILES,aDG glyco up,Tn7 DDE FP,DDE Tn6 FP inh,CendR NRP1 mod
C=CCCC1CN(Cc2ccc(OC)cc2)S(=O)(=O)c2c(cccc2N2CCCC2)O1 (configuration not stated),nt,4,-3,nt
COC(=O)[C@@]12C[C@@H](CC(=O)N3CCCCC3)C(=O)N(Cc3ccccc3)C1=CCC(C)(C)C2,0,-2,-6,-4
O=C(C=Cc1ccc(O)c(O)c1)NCC(=O)NC(Cc1ccccc1)C(=O)O (configuration not stated),nt,0,5,nt
COCCN1CCCc2nc(-c3ccc(Br)cc3)ccc21,nt,6,10,nt
Cc1cccc(C(C(C(=O)c2ccccc2)N2CCOCC2)N2CCOCC2)c1 (configuration not stated),0,-1,0,2
COc1ccc(OC)c(NC(=O)CCNS(=O)(=O)c2cccc3nonc23)c1,0,-5,-2,28*
NC(=O)C[n+]1cccc2ccccc21,0,9,-6,32*
Cc1ccc(NC(=O)CSc2nnc(-c3ccc(S(=O)(=O)N4CCCC4)cc3)o2)cc1C,0,0,-3,26*
O=C(NN=Cc1ccc(O)cc1)c1cc(-c2ccc(Cl)cc2)n[nH]1,nt,1,-6,nt
CCOC(=O)C1CCN(C(=O)c2c(C)oc3c2C(=O)c2ccccc2C3=O)CC1,4.3*,8,1,-1
CN(c1cccc(Cl)c1)S(=O)(=O)c1cccc(C(=O)NCc2ccncc2)c1,1,0,5,24*
O=S(=O)(NCC(c1ccc2c(c1)OCO2)N1CCOCC1)c1ccc(Cl)cc1 (configuration not stated),0,8,0,-5
CCc1ccc(NC(=O)N(Cc2ccco2)C(C)c2cccs2)cc1 (configuration not stated),1,-3,-7,32*
Oc1cc(CNCc2ccccc2)c(O)cc1CNCc1ccccc1,0,2,-2,28*
C=C1CCN(C(C(=O)OC)C(C)C)S(=O)(=O)c2ccc(F)cc21 (configuration not stated),0,5,12,28*
CC1(C(=O)NCc2cccc3ccccc23)CCN1Cc1ccc2ccccc2c1 (configuration not stated),0,-2,-10,-1
C=C(C)COc1ccc(-c2[nH]ncc2-c2ccc(OC)cc2)c(O)c1,0,-1,-10,6
Cc1ccc(NC(=O)CSc2nc3ccccc3c(=O)n2CCCN2CCCCC2)cc1C,8.3*,-4,-10,-9
Nc1cc(S(=O)(=O)N2CCOCC2)ccc1Oc1ccc(F)cc1,0,6,0,28*
O=C(CC[C@H]1O[C@@H](n2cnc3c(NC(=O)c4ccccc4)ncnc32)[C@H](O)[C@@H]1O)NCC(F)(F)F,0,-1,3,20*
O=C(O)c1cccc(S(=O)(=O)N2CCN(C(c3ccccc3)c3ccccc3)CC2)c1,0,0,0,36*
CCCC1CCC2(CC1)CCC2OC(=S)Nc1ccccc1OC (configuration not stated),nt,7,13,nt
Cc1ccc(N=C2NC(=O)/C(=C/c3cccnc3)S2)c(C)c1,0,-2,-3,0
CCN(CC)S(=O)(=O)c1cc(NC(=O)COC(=O)CCC(=O)c2cccs2)ccc1C,0,-3,-2,26*
C[C@H](CO)N1C[C@H](C)[C@@H](CN(C)S(C)(=O)=O)Oc2ccc(NC(=O)Nc3ccc(C(F)(F)F)cc3)cc2C1=O,0,-6,-7,-7
SMILES,aDG glyco up,Tn7 DDE FP,DDE Tn6 FP inh,CendR NRP1 mod
Cc1oc(-c2ccc(C(F)(F)F)cc2)nc1CN(Cc1ccccn1)C[C@@H]1CCC(=O)N1,0,-6,0,31*
Cc1cc(NS(=O)(=O)c2ccc(NC(=O)CCCC(=O)O)cc2)nc(C)n1,0,-1,9,45*
O=C(Nc1ccccc1C(F)(F)F)OC1CC2CC1[C@H]1CCCCN1C2 (some centres not stated),nt,1,-3,nt
Cc1nn(-c2ccccc2)c2sc(C(=O)N3CCN(C(c4ccccc4)c4ccc(Cl)cc4)CC3)cc12 (configuration not stated),nt,-1,7,nt
Cc1c(O)nc(SCC(=O)Nc2cccc(C(F)(F)F)c2)n(-c2ccccc2)c1=O,0,-3,2,0
COc1ccc(Nc2nccc(-c3cccc(N)c3)n2)cc1,0,8,2,20*
O=C(NC1CCCCC1)c1cc(S(=O)(=O)N2CCCC2)ccc1Cl,0,-3,-2,22*
Cc1ccc(-n2c(C)nnc2SCC(=O)Nc2ccccc2)cc1,0,-3,-1,20*
CCCC(=O)OC[C@H]1CN(C2CCCC2)S(=O)(=O)c2c(Oc3ccc(F)cc3)cccc2O1,nt,0,0,nt
Cc1ccc(Cn2cc(CN3[C@H](CC(C)C)COc4cc(Br)ccc4S3(=O)=O)nn2)cc1,nt,-6,6,nt
COC(=O)c1cc2c(c3c4ccccc4n(S(C)(=O)=O)c13)C(=O)N(Cc1ccccc1)C2,nt,1,-7,nt
CCOC(=O)[C@]12CCCC=C1N(Cc1ccccc1)C(=O)[C@H](CC(=O)NCc1cccc3ccccc13)C2,0,-4,-6,16
C[C@H]1CN([C@@H](C)CO)C(=O)CCCn2cc(nn2)CO[C@@H]1CN(C)C(=O)Nc1ccc(N2CCN(C)CC2)cc1,0,1,6,21*
COC(=O)c1c(C(=O)OC)c(-c2ccc(C)cc2)n2c1CCC2,0,-7,3,2
O=C(Nc1cccc(Cl)c1)Nc1cc(S(=O)(=O)N2CCCCC2)ccc1Cl,0,5,55*,3
CNC1=C(N(C(C)=O)c2ccc(Br)cc2)C(=O)c2ccccc2C1=O,8.7*,8,3,-6
CCN(c1cccc(C)c1)S(=O)(=O)c1csc(C(N)=O)c1,0,-9,0,6
CC1(C(=O)NCc2cccc3ccccc23)CCN1Cc1cccc2c1OCO2 (configuration not stated),0,4,-1,26*
Cc1cc2nc3ccc(=[N+](C)C)cc-3sc2cc1N,36*,nt,nt,11
Nc1sc2c(c1C(=O)NCCc1ccccc1)CCCC2,0,-1,28*,-22
Cc1c(N)c(C(C)(C)C)cc(C(C)(C)C)c1[N+](=O)[O-],0,-1,-1,1
CN(Cc1ccccc1)S(=O)(=O)c1ccc(Cl)c(C(=O)N2CCOCC2)c1,0,-2,-5,-2
Cc1cccc(C(C)C)c1NC(=O)C(C)OC(=O)Cc1n[nH]c(=O)c2ccccc12 (configuration not stated),0,2,-3,-8
NS(=O)(=O)c1ccc(S(=O)(=O)N2CCCC(c3ccccc3)C2)cc1 (configuration not stated),0,3,1,3
CCCCn1c(N)c(S(=O)(=O)c2ccc(C)cc2)c2nc3ccccc3nc21,0,-4,-7,-3
CCCN(CC1CC1)c1cc2c(c3c1ccn3C)C1CCC2O1 (configuration not stated),0,4,1,22*
Cc1ccc(C(=O)COC(=O)CN2C(=O)C3C4CCC(C4)C3C2=O)cc1C (configuration not stated),0,-1,0,24*
CC(C)(C)OC(=O)N1CCC2CCN(S(C)(=O)=O)CC21 (configuration not stated),nt,-2,-8,nt
